Source: PMC4441290 (International Journal of Oncology, 2015)
Marks after values point to notes of the source that are not given here.

Columns and labels:
human V2r = settings: cited from earlier work; for Ki: human V2r ref 5
VWF = settings: after i.v. injection ref 4; cited from earlier work
MDA-MB-231 cells = test: Clonogenic; type: cell-based, human; settings: read-out: IC50 colony formation; MDA-MB-231, 7 days
In short: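 MDA-MB-231 cells were grown in complete medium containing peptide (100–1,500 nM), with medium plus peptide renewed after 72 h. Colonies of >50 cells were counted 7 days after seeding. IC50 was derived by linear regression of the concentration–inhibition plot. Data are from at least three independent experiments, mean ± SEM.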

[1] = tested on: F3II mouse mammary carcinoma cells; test: Cell proliferation assay; type: cell-based; settings: 72 h, concentration-dependent
In short: (§1)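 Cells seeded at 2.5×10^3 per 200 μl in complete DMEM (10% FBS, 2 mM glutamine), attached overnight. They were then exposed to peptide (100–1,500 nM) or vehicle for 72 h at 37°C, 5% CO2. MTT was added for 4 h, the product dissolved in DMSO, and absorbance read at 570 nm. Untreated control OD was set as 100% viability. Results came from at least three independent experiments, mean ± SEM.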

[2] = tested on: MCF-7 human breast carcinoma cells; test: Cell proliferation assay; type: cell-based; settings: 72-h exposure, 100–1,500 nM
In short: as §1

Acute toxicology study = type: in vivo, Wistar rats; settings: for ALT / AST / Creatinine / Direct bilirubin / Fibrinogen / GGT / Glucose / Hematocrit / RBC / Total protein / WBC / Weight: 72 h, mean ± SD
MDA-MB-231 xenografts = test: MDA-MB-231 xenograft tumour progression; type: in vivo, BALB/c athymic mice; settings: 0.3 μg/kg i.v. thrice weekly
In short: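 Athymic BALB/c nude females were injected s.c. with 5×10^6 MDA-MB-231 cells in 300 μl of DMEM:Matrigel (1:1). From day 14, at tumours of ~50 mm3, mice received 0.3 μg/kg i.v. thrice weekly against a saline vehicle. Caliper volumes were calculated as 0.52 × width² × length. Growth rate is the slope of the linear regression of volume over time, mean ± SD.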

F3II mammary tumours = test: F3II subcutaneous tumour progression and spontaneous lung metastases; type: in vivo, BALB/c mice
In short: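 Syngeneic female BALB/c mice were injected s.c. with 2×10^5 F3II cells. Dosing started 7 days later, at tumours of ~50 mm3, with 0.3 μg/kg i.v. thrice weekly against a saline vehicle. Caliper volumes were calculated as 0.52 × width² × length. Mice were necropsied on day 50, and Bouin-fixed lungs were scored for macroscopic nodules under a dissecting microscope. Data are mean ± SD.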

[3] = tested on: HMVEC-L human microvascular endothelial cells; test: Endothelial cell morphogenesis; type: cell-based; settings: 100 nM, 24 h
[4] = tested on: F3II cells injected into the tail vein; test: Experimental lung metastases assay; type: in vivo, BALB/c mice; settings: 0.3 μg/kg i.v., two doses (time zero and 24 h), day 21
In short: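 Female 8-week-old SPF BALB/c mice received 2×10^5 F3II cells in DMEM via the tail vein. Peptide at 0.3 μg/kg was given i.v. twice: at time zero and 24 h after cell injection. On day 21, lungs were excised, weighed, fixed in Bouin's solution and photographed, and lung nodules were counted.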

[5] = tested on: MDA-MB-231 human breast carcinoma cells; test: Cell proliferation assay; type: cell-based; settings: MDA-MB-231, tolvaptan 1,500 nM plus [V^4Q^5]dDAVP 1,500 nM
In short: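 MDA-MB-231 cells were seeded at 2.5×10^3 per 200 μl in complete DMEM and attached overnight. They were then given 1,500 nM test peptide alone or with the competitive V2r antagonist tolvaptan (1,500 nM) for 72 h. MTT was added for 4 h, DMSO used to solubilise, and absorbance read at 570 nm. Untreated control was set as 100%. There were at least three independent experiments, mean ± SEM.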

4-valine-dDAVP
affinity for the human V2r relative to dDAVP (human V2r; higher affinity than dDAVP ref 5): 10 fold | Ki (human V2r): 2.2 nM

NC(=O)CC[C@@H]1NC(=O)[C@H](Cc2ccccc2)NC(=O)[C@H](Cc2ccc(O)cc2)NC(=O)CCSSC[C@@H](C(=O)N2CCC[C@H]2C(=O)N[C@H](CCCN=C(N)N)C(=O)NCC(N)=O)NC(=O)[C@H](CC(N)=O)NC1=O [dDAVP, 1-deamino-8-D-arginine vasopressin]
time of peak levels of VWF release (VWF): 60 to 90 min | IC50 (MDA-MB-231 cells): 1440 nM | cytostatic effect on F3II cells [1]: mild cytostatic effect | effect on proliferation in MCF-7 cell cultures [2]: mild reduction of proliferation | ALT (Acute toxicology study; 1 μg/kg single i.v.): 22.8±3.4 IU/l | AST (Acute toxicology study; 1 μg/kg single i.v.): 36.6±11.6 IU/l | Creatinine (Acute toxicology study; 1 μg/kg single i.v.): 0.70 ± 0.16 mg/mL | Direct bilirubin (Acute toxicology study; 1 μg/kg single i.v.): 0.13 ± 0.04 mg/dL | Fibrinogen (Acute toxicology study; 1 μg/kg single i.v.): 221.0 ± 67.8 mg/dL | GGT (Acute toxicology study; 1 μg/kg single i.v.): 2.8±0.8 IU/l | Glucose (Acute toxicology study; 1 μg/kg single i.v.): 207.0±25.7 ^d mg/dl | Hematocrit (Acute toxicology study; 1 μg/kg single i.v.): 40.4±2.3% | RBC (Acute toxicology study; 1 μg/kg single i.v.): 5.2±0.3 10^6/ml | Total protein (Acute toxicology study; 1 μg/kg single i.v.): 6.6 ± 0.8 g/dL | WBC (Acute toxicology study; 1 μg/kg single i.v.): 4.8±0.3 10^3/ml | Weight (Acute toxicology study; 1 μg/kg single i.v.): 234.2 ± 8.1 g | ALT (Acute toxicology study; 10 μg/kg single i.v.): 22.6±3.4 IU/l | AST (Acute toxicology study; 10 μg/kg single i.v.): 30.0±5.6 IU/l | Creatinine (Acute toxicology study; 10 μg/kg single i.v.): 0.65 ± 0.08 mg/mL | Direct bilirubin (Acute toxicology study; 10 μg/kg single i.v.): 0.14±0.02 ^d mg/dl | Fibrinogen (Acute toxicology study; 10 μg/kg single i.v.): 226.7 ± 48.4 mg/dL | GGT (Acute toxicology study; 10 μg/kg single i.v.): 2.6±0.9 IU/l | Glucose (Acute toxicology study; 10 μg/kg single i.v.): 218.8±20.0 ^d mg/dl | Hematocrit (Acute toxicology study; 10 μg/kg single i.v.): 40.5±2.7% | RBC (Acute toxicology study; 10 μg/kg single i.v.): 5.5±0.3 10^6/ml | Total protein (Acute toxicology study; 10 μg/kg single i.v.): 6.9 ± 0.5 g/dL | WBC (Acute toxicology study; 10 μg/kg single i.v.): 4.4±0.5 10^3/ml | Weight (Acute toxicology study; 10 μg/kg single i.v.): 240.3 ± 9.4 g | ALT (Acute toxicology study; 100 μg/kg single i.v.): 21.3±2.1 IU/l | AST (Acute toxicology study; 100 μg/kg single i.v.): 47.5±17.8 IU/l | Creatinine (Acute toxicology study; 100 μg/kg single i.v.): 0.70 ± 0.09 mg/mL | Direct bilirubin (Acute toxicology study; 100 μg/kg single i.v.): 0.17±0.03 ^d mg/dl | Fibrinogen (Acute toxicology study; 100 μg/kg single i.v.): 243.0 ± 63.1 mg/dL | GGT (Acute toxicology study; 100 μg/kg single i.v.): 3.0±1.2 IU/l | Glucose (Acute toxicology study; 100 μg/kg single i.v.): 230.7±12.1 ^d mg/dl | Hematocrit (Acute toxicology study; 100 μg/kg single i.v.): 41.8±3.4% | RBC (Acute toxicology study; 100 μg/kg single i.v.): 5.7±0.3 10^6/ml | Total protein (Acute toxicology study; 100 μg/kg single i.v.): 7.0 ± 0.5 g/dL | WBC (Acute toxicology study; 100 μg/kg single i.v.): 4.1±0.7 10^3/ml | Weight (Acute toxicology study; 100 μg/kg single i.v.): 241.8 ± 16.8 g | safety profile (Acute toxicology study; reference standard, single i.v. 1, 10 or 100 μg/kg): consistent with previous observations | reduction in the number of blood vessels (intratumoural vascular density) (MDA-MB-231 xenografts): 30% | tumour growth rate (MDA-MB-231 xenografts; mean ± SD, control 7.44±0.66): 5.72±0.72 mm^3/day | spontaneous lung metastases (F3II mammary tumours; 0.3 μg/kg i.v. thrice weekly for 6 weeks, day 50): not significant | final tumour volume (F3II mammary tumours; 0.3 μg/kg i.v. thrice weekly, mean ± SD, P>0.05, control 1822.3±1185): 1574.8±466.1 mm^3 | capillary-like tube formation [3]: did not displayed any significant effects | reduction of the number of lung nodules [4]: 32% | Ki (human V2r): 23.3 nM

Cc1ccccc1C(=O)Nc1ccc(C(=O)N2CCCC(O)c3cc(Cl)ccc32)c(C)c1 (stereo not drawn) [tolvaptan]
blockade of growth-modulating activity of [V^4Q^5]dDAVP [5]: completely abolished
